T cruzi growth-1: T. cruzi proliferation inhibition; T. cruzi beta-gal in NIH3T3, GalScreen luminescence, 90 h; 5.9% of 77,000 active; AID 624255; inhibition, % at 8.34 µM;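 active = mean inhibition above about 93%, with at least 55% of replicates each passing it, limit read from the data, passing the limit was not always enough; inconclusive = only one of those two conditions holds; inactive = neither condition holds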
IDH1 mut inh: inhibitors of human IDH1 R132H; 0.18% of 70,000 active; AID 624101; inhibition, % at 10 µM; O75874; IDH1 R132H reductase, diaphorase/resazurin fluorescence, 60 min; in the data active = inhibition above about 34%; inconclusive = no clear call, values can overlap the other calls; inactive = below about 11%;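 note: 0% = DMSO and 100% = no enzyme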
KDM4C inh: KDM4C (human) demethylase inhibition; Q9H3R0; GST-KDM4C 2-372, H3K9me3 peptide, LANCE TR-FRET; inhibition, % at 12.5 µM; 0.15% of 96,000 active; AID 720574;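 active = mean replicate inhibition above about 25%, with at least 55% of replicates also reaching it, limit read from the data, passing the limit was not always enough; inconclusive = only one of those two conditions met; inactive = neither condition met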
Target sequence (Q9H3R0 2-372 limits assumed): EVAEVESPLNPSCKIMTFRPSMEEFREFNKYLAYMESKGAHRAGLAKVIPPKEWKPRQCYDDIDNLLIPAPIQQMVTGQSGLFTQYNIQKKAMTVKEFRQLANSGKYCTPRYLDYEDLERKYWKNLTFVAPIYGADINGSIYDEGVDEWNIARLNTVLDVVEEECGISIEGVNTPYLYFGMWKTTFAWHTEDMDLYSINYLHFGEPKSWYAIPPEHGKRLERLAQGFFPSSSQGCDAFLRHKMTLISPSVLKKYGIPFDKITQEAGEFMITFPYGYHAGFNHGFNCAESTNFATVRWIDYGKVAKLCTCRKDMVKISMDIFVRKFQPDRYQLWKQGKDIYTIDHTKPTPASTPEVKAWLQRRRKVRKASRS
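Material: GST-tagged GASC-1 (JMJD2C) catalytic fragment, aa 2-372. Input: enzyme final amount 10 nM. Medium: HEPES buffer, pH 7.5, plus ascorbate. Reagent: H3K9me3 peptide substrate, Fe(II), 2-oxoglutarate. Doses: single dose. Times: reaction 30 min RT, detection step 1 h RT. Measured by: LANCE TR-FRET. Evaluation: Fall in 671/618 emission ratio as inhibition.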
T cruzi growth-2: blocks T. cruzi growth in NIH3T3 host cells | shares compounds with T cruzi growth-1 | T. cruzi beta-gal in NIH3T3, GalScreen luminescence, 90 h | 72% of 5,600 active | inhibition, % at 8.35 µM;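 active = mean replicate inhibition above about 95% and at least 55% of replicates individually reaching it, limit read from the data; inconclusive = only one of the two criteria is met; inactive = neither criterion is met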
T cruzi growth-3: inhibitors of T. cruzi proliferation. shares compounds with T cruzi growth-1. T. cruzi beta-gal in NIH3T3, GalScreen luminescence, 90 h. inhibition, % at 2.09 µM. 21% of 5,600 active;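 active = mean inhibition above about 95%, with at least 55% of replicates also reaching it, limit read from the data; inconclusive = meets just one of the two conditions; inactive = meets neither condition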;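 note: plate controls were neutral control median for no effect and positive control median for full effect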
3T3 cytotox: NIH/3T3 (mouse) viability loss. shares compounds with T cruzi growth-1. NIH/3T3 viability, CellTiter-Glo ATP luminescence, 90 h. cytotoxicity (signal decrease), % at 8.35 µM. 14% of 5,600 active. AID 651742;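 active = mean signal decrease across replicates above about 35% based on untreated-well scatter, with enough replicates individually passing, limit read from the data; inconclusive = no rule stated though some were filed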;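 note: 0% = median of neutral control wells and 100% = median of positive control wells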
3T3 cytotox 2: cytotoxicity in mouse NIH/3T3 fibroblasts | shares compounds with T cruzi growth-1 | NIH/3T3 viability, CellTiter-Glo ATP luminescence, 90 h | inhibition, % at 24.9 µM | 56% of 5,600 active | AID 651744;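 active = mean loss of cell viability signal at or above a set limit, and enough replicates individually reaching it; inconclusive = meets only the mean limit or only the replicate share; inactive = meets neither condition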;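 note: 0% = median of neutral control wells and 100% = median of positive control wells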
Starred values were filed as active, the others as inactive; u = inconclusive; x = no result shown. The sample as a whole holds a higher share of hits than the screen did.

SMILES | T cruzi growth-1 | IDH1 mut inh | KDM4C inh | T cruzi growth-2 | T cruzi growth-3 | 3T3 cytotox | 3T3 cytotox 2
C[C@@H]1CN([C@H](C)CO)C(=O)c2cc(NC(=O)Nc3ccc(F)cc3)ccc2O[C@@H](C)CCCCO[C@H]1CN(C)C(=O)Nc1ccc(C(F)(F)F)cc1 | 83 | 7 | 0 | x | x | x | x
Cc1c(NC(=O)COc2ccc(C(C)C)cc2)cccc1C(=O)O | x | 0 | x | x | x | x | x
C[C@@H]1CN([C@@H](C)CO)S(=O)(=O)c2ccc(-c3ccccc3)cc2O[C@@H]1CN(C)C(=O)C1CCCCC1 | 97* | x | -1 | 103* | 82 | 26 | 80*
COc1ccc([N+](=O)[O-])cc1CNCCO | x | 1 | x | x | x | x | x
C[C@@H]1CCCCO[C@H](CN(C)Cc2ccc(Cl)c(Cl)c2)[C@@H](C)CN([C@H](C)CO)C(=O)c2cc(N(C)C)ccc2O1 | 86 | 0 | -1 | x | x | x | x
Cc1ccccc1OCC(=O)Nc1ccc(O)cc1C(=O)O | x | 1 | x | x | x | x | x
COC(=O)c1ccccc1NC(=O)CSc1nc(-c2ccccc2)cc(=O)[nH]1 | x | 0 | x | x | x | x | x
C/C=C/c1ccc([C@@H]2[C@@H](C#N)N(c3nc(CC)cs3)[C@H]2CO)cc1 | 93 | x | -2 | x | x | x | x
COC(=O)CCCCCCC(=O)N/N=C/c1ccc(F)c(Oc2ccccc2)c1 | x | 0 | x | x | x | x | x
O=C(Nc1ccccc1)N1CCCCN2[C@H](C1)[C@@H](c1ccc(Br)cc1)[C@@H]2CO | 53 | x | 0 | x | x | x | x
COc1ccccc1-c1ccc2c(c1)O[C@@H](CN(C)S(=O)(=O)c1ccc(F)cc1)[C@@H](C)CN([C@H](C)CO)S2(=O)=O | 106* | 0 | 0 | 99* | 90 | u | 64*
COc1ccc(NC(=O)CN(C)S(=O)(=O)c2ccc(Br)cc2)c([N+](=O)[O-])c1 | x | 0 | x | x | x | x | x
COc1cccc(NC(=O)N(C)C[C@@H]2Oc3cc(C#Cc4ccccc4)ccc3S(=O)(=O)N([C@@H](C)CO)C[C@@H]2C)c1 | u | -3 | 0 | x | x | x | x
COc1ccc(S(=O)(=O)N(C)C[C@@H]2OCCCC[C@@H](C)Oc3ccc(NS(=O)(=O)c4ccc(F)cc4)cc3C(=O)N([C@H](C)CO)C[C@@H]2C)cc1 | 53 | x | -1 | x | x | x | x
O=C(CSc1nc2ccccc2[nH]1)Nc1ccc(Cl)c(Br)c1 | x | 0 | x | x | x | x | x
CO[C@H]1CN(C)C(=O)c2cc(NS(C)(=O)=O)ccc2OC[C@H](C)N(C(=O)CC2CC2)C[C@H]1C | 23 | 45* | 14 | x | x | x | x
N#C[C@@H]1[C@H](c2ccc(-c3cccc(F)c3)cc2)[C@@H](CO)N1c1nc(-c2ccccc2)cs1 | x | x | -5 | x | x | x | x
COc1ccc(S(=O)(=O)N(C)C[C@@H]2OCCCC[C@H](C)Oc3ccc(NC(=O)Nc4ccc(C(F)(F)F)cc4)cc3C(=O)N([C@@H](C)CO)C[C@@H]2C)cc1 | 97* | 2 | -1 | 111* | 115* | 27 | 4
CC(C)NC[C@@H]1[C@@H](c2ccc(C3=CCCCC3)cc2)[C@H](CO)N1C(=O)NC(C)C | u | x | 1 | 101* | 79 | -2 | 105*
C[C@H](CO)N1C[C@H](C)[C@H](CN(C)CC2CC2)Oc2c(NC(=O)Nc3ccc(C(F)(F)F)cc3)cccc2C1=O | 118* | 1 | 1 | 101* | 100* | -16 | 29
CCCNC(=O)N1[C@H](CO)[C@H](c2ccc(C3=CCCC3)cc2)[C@@H]1C#N | 27 | 0 | 3 | x | x | x | x
CO[C@@H]1CN(C)C(=O)c2cc(NS(=O)(=O)c3ccccc3)ccc2OC[C@@H](C)N(Cc2nccs2)C[C@@H]1C | 35 | 0 | 0 | x | x | x | x
O=C(C[C@@H]1C[C@H]2c3cc(NS(=O)(=O)c4ccccc4)ccc3O[C@H]2[C@H](CO)O1)N1CCCCC1 | 104* | 7 | 6 | 59 | 36 | 24 | 40*
CCN(CC(=O)O)S(=O)(=O)c1ccc(C)cc1 | x | 0 | x | x | x | x | x
CCC(=O)N(C)C[C@H]1Oc2cc(C#CC3CCCCC3)ccc2S(=O)(=O)N([C@@H](C)CO)C[C@H]1C | 111 | x | 0 | x | x | x | x
SMILES | T cruzi growth-1 | IDH1 mut inh | KDM4C inh | T cruzi growth-2 | T cruzi growth-3 | 3T3 cytotox | 3T3 cytotox 2
C[C@H](CO)N1C[C@H](C)[C@@H](CN(C)Cc2ccc(Cl)c(Cl)c2)Oc2ccc(N(C)C)cc2CC1=O | 108* | 0 | -1 | 107* | 94 | 10 | 103*
COc1cc(NC(=O)COc2ccc3ccccc3c2Br)c(OC)cc1Cl | x | 0 | x | x | x | x | x
COc1ccccc1C#Cc1ccc([C@H]2[C@H]3CN(C(=O)C4CC4)CCCCN3[C@H]2CO)cc1 | 101* | x | x | 100* | 57 | 30 | 48*
COc1ccc(CN2C(=O)C(O)(CC(=O)c3ccc(C)s3)c3ccccc32)cc1OC (centres undefined) | x | 0 | x | x | x | x | x
CC(C)NC(=O)N(C)C[C@H]1Oc2ccc(NS(=O)(=O)c3ccc(F)cc3)cc2CC(=O)N([C@H](C)CO)C[C@@H]1C | 103* | 1 | -1 | 16 | 49 | 2 | 6
Cc1ccc(S(=O)(=O)Nc2ccc3c(c2)C(=O)N([C@@H](C)CO)C[C@H](C)[C@H](CN(C)S(=O)(=O)c2ccc(Cl)cc2)O3)cc1 | x | 0 | 0 | x | x | x | x
CCn1c(SCC(=O)Nc2cc(Cl)ccc2Cl)nnc1-c1ccccc1OC | x | 0 | x | x | x | x | x
C[C@@H]1CN([C@@H](C)CO)C(=O)c2cc(NS(=O)(=O)c3cn(C)cn3)ccc2O[C@H]1CN(C)Cc1ccc2c(c1)OCO2 | -19 | 0 | 1 | x | x | x | x
Cc1noc(C)c1S(=O)(=O)Nc1ccc2c(c1)C(=O)N([C@H](C)CO)C[C@@H](C)[C@H](CN(C)Cc1ccc(C(=O)O)cc1)OCCCC[C@@H](C)O2 | 43 | x | 1 | x | x | x | x
CC(=O)c1cccc(NC(=O)Nc2cccc(S(=O)(=O)N3CCOCC3)c2)c1 | x | 0 | x | x | x | x | x
O=C(C[C@@H]1CC[C@@H]2[C@H](COC[C@@H](O)CN2Cc2nccs2)O1)N1CCC(Cc2ccccc2)CC1 | 165* | x | 0 | 84 | 32 | 18 | 18
C[C@H]1CN([C@@H](C)CO)C(=O)c2cc(NS(=O)(=O)c3ccc(Cl)cc3)ccc2O[C@@H]1CN(C)Cc1ccc(Cl)c(Cl)c1 | 89 | 3 | 1 | x | x | x | x
N#CCCN(CCC#N)C(=O)c1ccco1 | x | 6 | x | x | x | x | x
COc1ccc(NC(=O)CSc2nc3sc(C)c(C)c3c(=O)n2-c2ccccc2)c([N+](=O)[O-])c1 | x | 0 | x | x | x | x | x
